{"source": "ChEMBL document CHEMBL1146795", "about": "“Synthesis and antiangiogenic activity of exo-olefinated deoxoartemisinin derivatives” (Bioorg Med Chem Lett, 2004)", "key": {"HUVEC [1]": {"system": "HUVEC", "experiment": "Antiangiogenic activity to suppress the growth factor induced tube formation byHUVEC on Matrigel was assessed at the concentration of 10 ug/mL", "format": "functional", "conditions": "Homo sapiens"}, "HUVEC [2]": {"system": "HUVEC", "experiment": "Antiangiogenic activity against HUVEC cells in HUVEC(Human Umbilical Vein Endothelial Cells) proliferation assay usingMTT colorimetric method", "format": "functional, cell-based", "outline": "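HUVEC growth measured by MTT colorimetric read-out. IC50 taken from a nonlinear regression fit with r2 > 0.9.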"}, "[3]": {"experiment": "Antiangiogenic activity against chorioallantoic membrane (CAM) assay at 10 ug/egg", "format": "functional, tissue-based"}}}
{"smiles": "CCC/C(Br)=C1/O[C@@H]2OC3(C)CC[C@H]4[C@H](C)CC[C@@H]([C@H]1C)[C@@]24OO3", "note": "(single isomer, unassigned)", "values": [{"measurement": "inhibition at 10 µg/mL", "setting": "HUVEC [1]", "value": 10, "unit": "%"}, {"measurement": "IC50", "setting": "HUVEC [2]", "value": 1.9, "unit": "µg/mL"}, {"measurement": "inhibition", "setting": "[3]", "value": 8, "unit": "%"}]}
{"smiles": "C[C@@H]1CC[C@H]2[C@@H](C)C(=Cc3ccccc3)O[C@@H]3OC4(C)CC[C@@H]1[C@]32OO4", "note": "(single isomer, unassigned)", "values": [{"measurement": "inhibition at 10 µg/mL", "setting": "HUVEC [1]", "value": 10, "unit": "%"}, {"measurement": "IC50", "setting": "HUVEC [2]", "value": 2.3, "unit": "µg/mL"}, {"measurement": "inhibition", "setting": "[3]", "value": 5, "unit": "%"}]}
{"smiles": "C[C@@H]1CC[C@H]2[C@@H](C)/C(=C\\c3ccccc3)O[C@@H]3OC4(C)CC[C@@H]1[C@]32OO4", "note": "(single isomer, unassigned)", "values": [{"measurement": "inhibition at 10 µg/mL", "setting": "HUVEC [1]", "value": 10, "unit": "%"}, {"measurement": "IC50", "setting": "HUVEC [2]", "value": 1.9, "unit": "µg/mL"}, {"measurement": "inhibition", "setting": "[3]", "value": 10, "unit": "%"}]}
{"smiles": "CCC/C(Br)=C1\\O[C@@H]2OC3(C)CC[C@H]4[C@H](C)CC[C@@H]([C@H]1C)[C@@]24OO3", "note": "(single isomer, unassigned)", "values": [{"measurement": "inhibition at 10 µg/mL", "setting": "HUVEC [1]", "value": 39, "unit": "%"}, {"measurement": "IC50", "setting": "HUVEC [2]", "value": 1.5, "unit": "µg/mL"}, {"measurement": "inhibition", "setting": "[3]", "value": 57, "unit": "%"}]}
{"smiles": "C[C@@H]1CC[C@H]2[C@@H](C)/C(=C\\Br)O[C@@H]3O[C@]4(C)CC[C@@H]1[C@]32OO4", "values": [{"measurement": "inhibition at 10 µg/mL", "setting": "HUVEC [1]", "value": 25, "unit": "%"}, {"measurement": "IC50", "setting": "HUVEC [2]", "value": 4.8, "unit": "µg/mL"}, {"measurement": "inhibition", "setting": "[3]", "value": 80, "unit": "%"}]}
{"smiles": "C/C(Br)=C1\\O[C@@H]2OC3(C)CC[C@H]4[C@H](C)CC[C@@H]([C@H]1C)[C@@]24OO3", "note": "(single isomer, unassigned)", "values": [{"measurement": "inhibition at 10 µg/mL", "setting": "HUVEC [1]", "value": 65, "unit": "%"}, {"measurement": "IC50", "setting": "HUVEC [2]", "value": 4.5, "unit": "µg/mL"}, {"measurement": "inhibition", "setting": "[3]", "value": 50, "unit": "%"}]}
{"smiles": "C/C(Br)=C1/O[C@@H]2OC3(C)CC[C@H]4[C@H](C)CC[C@@H]([C@H]1C)[C@@]24OO3", "note": "(single isomer, unassigned)", "values": [{"measurement": "inhibition at 10 µg/mL", "setting": "HUVEC [1]", "value": 32, "unit": "%"}, {"measurement": "IC50", "setting": "HUVEC [2]", "value": 25.4, "unit": "µg/mL"}, {"measurement": "inhibition", "setting": "[3]", "value": 43, "unit": "%"}]}
{"smiles": "CC(C)=C1O[C@@H]2OC3(C)CC[C@H]4[C@H](C)CC[C@@H]([C@H]1C)[C@@]24OO3", "note": "(single isomer, unassigned)", "values": [{"measurement": "inhibition at 10 µg/mL", "setting": "HUVEC [1]", "value": 13, "unit": "%"}, {"measurement": "IC50", "setting": "HUVEC [2]", "value": 2.3, "unit": "µg/mL"}, {"measurement": "inhibition", "setting": "[3]", "value": 29, "unit": "%"}]}
